The results in this text go back to ChEMBL document CHEMBL4351018, “Novel phenanthridin-6(5H)-one derivatives as potent and selective BET bromodomain inhibitors: Rational design, synthesis and biological evaluation” (Eur J Med Chem, 2019).

Structures are written as SMILES. pIC50: −log10 of the molar value.

The target of one assay is Bromodomain-containing protein 4 (Homo sapiens, UniProt O60885). Description: Inhibition of recombinant human His-tagged BRD4 bromodomain 1/2 (2 to 1362 residues) expressed in […] insect cells using biotinylated H4(1 to 21)K5/8/12/16Ac peptide as substrate preincubated for 30 mins followed by substrate addition and measured after 30 mins by Alpha screen assay.
Details: not given
For orientation: In Alpha technology, singlet oxygen from a donor bead excites a nearby acceptor bead.
As for `O=c1[nH]c2ccc(NS(=O)(=O)c3ccc4ccccc4c3)cc2c2ccccc12`, the negative-log IC50 (pIC50) is 5.14.
For the compound `O=c1[nH]c2ccc(NS(=O)(=O)Cc3ccccc3)cc2c2ccccc12`, the pIC50 was 5.29.
Still for that read-out and setting: for `CCCS(=O)(=O)Nc1ccc2[nH]c(=O)c3ccccc3c2c1` the value was 5.17.
Same read-out and setting: the result for `O=c1[nH]c2ccc(NS(=O)(=O)c3ccccc3Cl)cc2c2ccccc12` reads 5.90.
Still for that read-out and setting: for `O=c1[nH]c2ccc(NS(=O)(=O)c3cccs3)cc2c2ccccc12` the value was 5.17; for `O=c1[nH]c2ccc(NS(=O)(=O)c3ccccc3)cc2c2ccccc12`, 5.79.
For `O=C(Nc1ccc2[nH]c(=O)c3ccccc3c2c1)c1ccccc1`, the pIC50 was 4.73.
On the same count and under the same terms, for `O=c1[nH]c2ccc(NS(=O)(=O)c3ccc4c(c3)CCO4)cc2c2ccccc12` the value was 4.88; for `COc1ccccc1S(=O)(=O)Nc1ccc2[nH]c(=O)c3ccccc3c2c1`, 6.32; for `O=C(Nc1ccc2[nH]c(=O)c3ccccc3c2c1)Oc1ccccc1`, 5.22.
The same measure, in the same setting: for `CC(C)(C)c1ccc(S(=O)(=O)Nc2ccc3[nH]c(=O)c4ccccc4c3c2)cc1` the value was 5.95.
Turning to `O=c1[nH]c2ccc(NS(=O)(=O)c3ccc(Cl)cc3)cc2c2ccccc12`, the negative logarithm of the IC50 (pIC50) is 6.07.
On the same count and under the same terms, for `CCCCS(=O)(=O)Nc1ccc2[nH]c(=O)c3ccccc3c2c1` the value was 5.26; for `O=c1[nH]c2ccc(NS(=O)(=O)C3CCCCC3)cc2c2ccccc12`, 5.23.
The same measure, in the same setting: for `N#Cc1cccc(S(=O)(=O)Nc2ccc3[nH]c(=O)c4ccccc4c3c2)c1` the value was 5.75.
The same measure, in the same setting: for `O=c1[nH]c2ccc(NS(=O)(=O)C3CCCC3)cc2c2ccccc12` the value was 5.21.
On to `COc1ccc(S(=O)(=O)Nc2ccc3[nH]c(=O)c4ccccc4c3c2)cc1`, for which the negative logarithm of the IC50 (pIC50) was 5.88.
On the same count and under the same terms, for `O=c1[nH]c2ccc(NS(=O)(=O)c3cccc(Cl)c3)cc2c2ccccc12` the value was 6.10; for `COc1cc(Cl)ccc1S(=O)(=O)Nc1ccc2oc(=O)ccc2c1`, 6.03; for `O=C(Nc1ccccc1)Nc1ccc2[nH]c(=O)c3ccccc3c2c1`, 5.00.

The subject of the next assay is A549. Put plainly: Antiproliferative activity against human A549 cells incubated for 48 hrs by MTT assay. The class given is functional, cell-based. The note with it: A549, 48 h. A digest of the protocol: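 Cells kept in DMEM or RPMI 1640 with 10% FBS at 37 °C, 5% CO2. MTT added for 4 h at 37 °C, formazan dissolved in DMSO, OD read at 570 nm. Survival % taken relative to blank and control wells. Triplicate runs; IC50 from curve fit.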
On the technique in general: Formazan colour is commonly taken as a measure of viable cells.
The compound `COc1cc(Cl)ccc1S(=O)(=O)Nc1ccc2oc(=O)ccc2c1` showed a negative logarithm of the IC50 (pIC50) of 5.33.

Usually pIC50 stands for the IC50 on a negative log10 scale, so that one unit is a factor of ten.
